Measurements published in ChEMBL document CHEMBL4265907, “Design, synthesis and pharmacological evaluation of N4,N6-disubstituted pyrimidine-4,6-diamine derivatives as potent EGFR inhibitors in non-small cell lung cancer” (Eur J Med Chem, 2018).

Assays:
[1] = biological target: Platelet-derived growth factor receptor alpha (Homo sapiens) (UniProt P16234); test: Inhibition of recombinant human GST-tagged PDGFRalpha cytoplasmic domain (550 to 1089 residues) expressed in baculovirus expression system at 1 uM using FAM-labeled peptide as substrate after 10 mins by mobility shift assay relative to control
Chain of Platelet-derived growth factor receptor alpha (Homo sapiens) (P16234 whole entry, the tested form may be a part): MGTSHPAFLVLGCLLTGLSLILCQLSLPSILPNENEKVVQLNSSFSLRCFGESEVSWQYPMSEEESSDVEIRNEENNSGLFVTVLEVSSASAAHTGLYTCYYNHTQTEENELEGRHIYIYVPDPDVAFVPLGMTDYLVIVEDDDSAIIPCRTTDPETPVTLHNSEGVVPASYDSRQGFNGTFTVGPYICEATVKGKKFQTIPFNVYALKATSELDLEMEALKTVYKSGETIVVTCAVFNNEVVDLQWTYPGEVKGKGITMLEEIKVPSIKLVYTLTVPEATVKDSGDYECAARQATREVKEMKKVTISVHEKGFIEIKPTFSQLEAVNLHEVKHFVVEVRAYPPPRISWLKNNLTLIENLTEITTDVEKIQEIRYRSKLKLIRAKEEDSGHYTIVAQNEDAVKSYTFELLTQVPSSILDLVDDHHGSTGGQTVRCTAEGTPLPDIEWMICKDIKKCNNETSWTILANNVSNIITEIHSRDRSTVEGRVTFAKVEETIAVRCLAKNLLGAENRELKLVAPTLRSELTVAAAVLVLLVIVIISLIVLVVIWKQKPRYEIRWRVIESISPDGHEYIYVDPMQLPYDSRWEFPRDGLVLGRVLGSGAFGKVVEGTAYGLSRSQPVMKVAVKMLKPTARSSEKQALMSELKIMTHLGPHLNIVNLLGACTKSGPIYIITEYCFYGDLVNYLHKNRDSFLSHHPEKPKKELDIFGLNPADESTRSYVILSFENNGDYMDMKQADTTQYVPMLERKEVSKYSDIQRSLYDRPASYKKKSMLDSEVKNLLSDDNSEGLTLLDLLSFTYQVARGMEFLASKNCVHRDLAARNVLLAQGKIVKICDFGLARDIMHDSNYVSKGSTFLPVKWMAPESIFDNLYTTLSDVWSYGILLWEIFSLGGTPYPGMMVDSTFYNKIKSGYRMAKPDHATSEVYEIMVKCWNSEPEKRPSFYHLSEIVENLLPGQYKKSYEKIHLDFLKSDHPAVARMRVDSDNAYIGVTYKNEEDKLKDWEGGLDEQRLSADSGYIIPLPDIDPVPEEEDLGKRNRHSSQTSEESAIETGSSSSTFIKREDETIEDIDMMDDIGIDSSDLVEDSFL
How it was run: (§1)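 Caliper mobility-shift kinase assay. Kinase in kinase base buffer was preincubated with compound for 10 min at room temperature. FAM-labelled peptide and ATP at Km were then added, and the reaction ran at 28 °C until quenched with buffer. Screening concentration was 1 µM. Percent inhibition = (max − conversion)/(max − min) × 100, with DMSO as max and a low control as min.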

[2] = biological target: Hepatocyte growth factor receptor (Homo sapiens) (UniProt P08581); test: Inhibition of N-terminal GST-tagged human MET cytoplasmic domain (956 to 1390 residues) expressed in baculovirus expression system at 1 uM using FAM-labeled peptide as substrate after 10 mins by mobility shift assay relative to control; how it was run: as §1
[3] = biological target: Tyrosine-protein kinase JAK2 (Homo sapiens) (UniProt O60674); test: Inhibition of human N-terminal His-tagged JAK2 catalytic domain (826 to 1132 residues) expressed in baculovirus expression system at 1 uM using FAM-labeled peptide as substrate after 10 mins by mobility shift assay relative to control; how it was run: as §1
[4] = biological target: RAC-alpha serine/threonine-protein kinase (Homo sapiens) (UniProt P31749); test: Inhibition of recombinant human N-terminal His-tagged full length human AKT1 (1 to 480 residues) expressed in baculovirus infected Sf9 insect cells at 1 uM using FAM-labeled peptide as substrate after 10 mins by mobility shift assay relative to control; how it was run: as §1
[5] = biological target: Mast/stem cell growth factor receptor Kit (Homo sapiens) (UniProt P10721); test: Inhibition of recombinant human N-terminal GST-tagged c-KIT (544 to end residues) expressed in baculovirus infected Sf21 cells at 1 uM using FAM-labeled peptide as substrate after 10 mins by mobility shift assay relative to control; how it was run: as §1
[6] = biological target: T1, Mitogen-activated protein kinase kinase kinase kinase 2 (Homo sapiens) (UniProt Q12851); test: Inhibition of human N-terminal GST-tagged full length MAP4K2 (1 to 820 residues) expressed in baculovirus expression system at 1 uM using FAM-labeled peptide as substrate after 10 mins by mobility shift assay relative to control; how it was run: as §1
T1 sequence (whole entry): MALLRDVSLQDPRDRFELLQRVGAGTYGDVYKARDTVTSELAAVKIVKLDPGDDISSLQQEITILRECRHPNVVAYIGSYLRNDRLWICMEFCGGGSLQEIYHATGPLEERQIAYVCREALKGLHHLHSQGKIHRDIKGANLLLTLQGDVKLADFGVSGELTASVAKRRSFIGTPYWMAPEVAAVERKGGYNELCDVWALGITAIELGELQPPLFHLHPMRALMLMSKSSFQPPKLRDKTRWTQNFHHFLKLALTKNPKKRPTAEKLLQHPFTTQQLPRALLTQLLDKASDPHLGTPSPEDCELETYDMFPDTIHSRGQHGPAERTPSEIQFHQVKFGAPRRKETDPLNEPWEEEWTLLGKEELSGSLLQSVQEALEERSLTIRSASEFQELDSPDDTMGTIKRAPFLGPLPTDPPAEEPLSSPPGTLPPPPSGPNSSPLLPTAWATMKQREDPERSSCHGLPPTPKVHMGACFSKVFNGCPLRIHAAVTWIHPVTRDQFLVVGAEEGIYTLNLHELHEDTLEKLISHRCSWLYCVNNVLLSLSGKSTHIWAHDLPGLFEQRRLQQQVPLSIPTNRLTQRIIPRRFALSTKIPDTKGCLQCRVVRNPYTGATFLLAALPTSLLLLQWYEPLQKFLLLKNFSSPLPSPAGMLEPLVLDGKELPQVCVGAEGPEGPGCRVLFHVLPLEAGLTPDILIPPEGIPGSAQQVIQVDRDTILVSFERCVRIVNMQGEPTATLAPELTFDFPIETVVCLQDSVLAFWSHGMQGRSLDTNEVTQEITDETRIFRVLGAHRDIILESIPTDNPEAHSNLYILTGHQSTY

[7] = biological target: Mitogen-activated protein kinase kinase kinase kinase 4 (Homo sapiens) (UniProt O95819); test: Inhibition of human N-terminal GST-tagged full length MAP4K4 catalytic domain (1 to 328 residues) expressed in baculovirus expression system at 1 uM using FAM-labeled peptide as substrate after 10 mins by mobility shift assay relative to control; how it was run: as §1
Chain of Mitogen-activated protein kinase kinase kinase kinase 4 (Homo sapiens) (O95819 2-1239 limits assumed): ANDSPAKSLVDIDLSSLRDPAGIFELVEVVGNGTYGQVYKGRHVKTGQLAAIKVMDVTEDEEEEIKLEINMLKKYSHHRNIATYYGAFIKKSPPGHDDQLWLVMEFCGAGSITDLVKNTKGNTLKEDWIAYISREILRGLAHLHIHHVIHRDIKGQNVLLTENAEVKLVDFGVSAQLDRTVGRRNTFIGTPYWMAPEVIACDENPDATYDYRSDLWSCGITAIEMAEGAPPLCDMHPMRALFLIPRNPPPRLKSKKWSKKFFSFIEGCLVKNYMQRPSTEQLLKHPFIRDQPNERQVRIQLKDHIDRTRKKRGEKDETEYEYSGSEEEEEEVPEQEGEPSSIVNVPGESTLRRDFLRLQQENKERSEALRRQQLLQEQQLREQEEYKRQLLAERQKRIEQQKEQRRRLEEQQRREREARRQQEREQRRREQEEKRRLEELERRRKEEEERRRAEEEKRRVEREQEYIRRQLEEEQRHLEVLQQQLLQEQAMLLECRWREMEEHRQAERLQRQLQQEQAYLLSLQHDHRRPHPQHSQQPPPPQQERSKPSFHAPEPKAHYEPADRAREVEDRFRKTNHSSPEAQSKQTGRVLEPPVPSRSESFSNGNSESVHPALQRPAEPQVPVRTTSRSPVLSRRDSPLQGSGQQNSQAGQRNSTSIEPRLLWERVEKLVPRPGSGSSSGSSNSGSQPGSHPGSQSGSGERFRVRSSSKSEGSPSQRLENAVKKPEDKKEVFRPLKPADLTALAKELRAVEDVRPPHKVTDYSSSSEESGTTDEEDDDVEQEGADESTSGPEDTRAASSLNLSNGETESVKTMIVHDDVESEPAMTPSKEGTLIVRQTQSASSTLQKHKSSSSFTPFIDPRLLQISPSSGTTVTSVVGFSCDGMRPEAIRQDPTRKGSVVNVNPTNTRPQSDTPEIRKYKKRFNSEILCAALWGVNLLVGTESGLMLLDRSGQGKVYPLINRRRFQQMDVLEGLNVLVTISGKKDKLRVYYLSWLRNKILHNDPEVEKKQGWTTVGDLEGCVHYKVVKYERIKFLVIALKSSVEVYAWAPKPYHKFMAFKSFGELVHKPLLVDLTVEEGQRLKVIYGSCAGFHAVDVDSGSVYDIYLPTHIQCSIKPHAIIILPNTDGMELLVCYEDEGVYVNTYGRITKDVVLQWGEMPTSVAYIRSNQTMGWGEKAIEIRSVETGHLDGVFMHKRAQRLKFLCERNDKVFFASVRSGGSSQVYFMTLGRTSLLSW

[8] = biological target: Serine/threonine-protein kinase B-raf (Homo sapiens) (UniProt P15056); test: Inhibition of recombinant human GST-tagged full length BRAF expressed in baculovirus expression system at 1 uM using FAM-labeled peptide as substrate after 10 mins by mobility shift assay relative to control; how it was run: as §1
Chain of Serine/threonine-protein kinase B-raf (Homo sapiens) (P15056 whole entry, the tested form may be a part): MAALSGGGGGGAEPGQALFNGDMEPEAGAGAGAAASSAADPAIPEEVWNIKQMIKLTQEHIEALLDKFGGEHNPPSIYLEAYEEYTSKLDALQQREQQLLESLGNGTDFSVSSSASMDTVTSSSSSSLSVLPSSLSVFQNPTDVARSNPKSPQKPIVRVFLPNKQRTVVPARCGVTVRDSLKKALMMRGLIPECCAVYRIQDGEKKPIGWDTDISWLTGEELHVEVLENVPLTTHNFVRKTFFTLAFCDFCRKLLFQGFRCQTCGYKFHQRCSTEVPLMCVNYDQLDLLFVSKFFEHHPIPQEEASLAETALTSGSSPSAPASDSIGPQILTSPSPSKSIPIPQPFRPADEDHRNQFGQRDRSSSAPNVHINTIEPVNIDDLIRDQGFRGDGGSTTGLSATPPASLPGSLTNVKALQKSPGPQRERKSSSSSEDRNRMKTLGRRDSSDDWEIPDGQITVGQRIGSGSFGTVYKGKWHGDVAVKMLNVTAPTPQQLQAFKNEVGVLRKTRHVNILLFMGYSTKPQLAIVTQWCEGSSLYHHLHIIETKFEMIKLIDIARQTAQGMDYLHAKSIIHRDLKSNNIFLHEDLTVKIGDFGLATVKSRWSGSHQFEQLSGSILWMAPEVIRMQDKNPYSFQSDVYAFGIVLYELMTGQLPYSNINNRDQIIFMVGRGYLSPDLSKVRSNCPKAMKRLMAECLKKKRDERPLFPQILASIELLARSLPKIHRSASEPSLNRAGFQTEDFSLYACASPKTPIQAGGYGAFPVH

[9] = biological target: Serine/threonine-protein kinase PAK 2 (Homo sapiens) (UniProt Q13177); test: Inhibition of human N-terminal GST-tagged full length PAK2 (1 to 524 residues) expressed in baculovirus expression system at 1 uM using FAM-labeled peptide as substrate after 10 mins by mobility shift assay relative to control; how it was run: as §1
Chain of Serine/threonine-protein kinase PAK 2 (Homo sapiens) (Q13177 whole entry, the tested form may be a part): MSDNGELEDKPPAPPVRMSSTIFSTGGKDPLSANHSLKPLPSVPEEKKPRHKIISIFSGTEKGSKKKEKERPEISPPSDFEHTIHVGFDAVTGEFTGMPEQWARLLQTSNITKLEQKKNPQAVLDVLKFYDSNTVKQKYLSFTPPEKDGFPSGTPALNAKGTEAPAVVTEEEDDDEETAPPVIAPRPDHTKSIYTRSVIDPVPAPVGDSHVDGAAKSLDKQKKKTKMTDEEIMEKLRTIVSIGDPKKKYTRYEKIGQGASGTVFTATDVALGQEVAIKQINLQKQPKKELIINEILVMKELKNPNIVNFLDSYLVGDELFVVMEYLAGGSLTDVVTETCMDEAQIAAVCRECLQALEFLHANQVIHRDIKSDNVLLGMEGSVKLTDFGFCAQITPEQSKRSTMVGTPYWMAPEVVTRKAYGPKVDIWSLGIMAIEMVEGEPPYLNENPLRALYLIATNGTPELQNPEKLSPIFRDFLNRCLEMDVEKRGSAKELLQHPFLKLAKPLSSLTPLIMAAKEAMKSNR

[10] = biological target: T2, Aurora kinase A (Homo sapiens) (UniProt O14965); test: Inhibition of human N-terminal GST-tagged AURA (1 to 403 residues) expressed in baculovirus expression system at 1 uM using FAM-labeled peptide as substrate after 10 mins by mobility shift assay relative to control; how it was run: as §1
T2 sequence (whole entry): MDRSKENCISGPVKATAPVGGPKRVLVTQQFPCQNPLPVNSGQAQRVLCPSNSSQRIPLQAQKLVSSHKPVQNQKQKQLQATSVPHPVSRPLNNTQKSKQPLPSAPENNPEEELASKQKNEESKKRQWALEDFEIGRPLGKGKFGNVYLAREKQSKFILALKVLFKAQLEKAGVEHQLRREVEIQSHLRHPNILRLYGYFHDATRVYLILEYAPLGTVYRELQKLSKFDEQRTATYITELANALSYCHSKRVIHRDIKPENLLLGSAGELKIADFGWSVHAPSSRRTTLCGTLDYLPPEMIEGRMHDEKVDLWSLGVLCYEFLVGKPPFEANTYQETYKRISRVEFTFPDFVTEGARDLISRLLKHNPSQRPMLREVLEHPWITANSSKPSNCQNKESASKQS

[11] = biological target: Vascular endothelial growth factor receptor 2 (Homo sapiens) (UniProt P35968); test: Inhibition of N-terminal GST-tagged human KDR cytoplasmic domain (790 to 1356 residues) expressed in baculovirus expression system at […] using FAM-labeled peptide as substrate after 10 mins by mobility shift assay relative to control; how it was run: as §1
Chain of Vascular endothelial growth factor receptor 2 (Homo sapiens) (P35968 whole entry, the tested form may be a part): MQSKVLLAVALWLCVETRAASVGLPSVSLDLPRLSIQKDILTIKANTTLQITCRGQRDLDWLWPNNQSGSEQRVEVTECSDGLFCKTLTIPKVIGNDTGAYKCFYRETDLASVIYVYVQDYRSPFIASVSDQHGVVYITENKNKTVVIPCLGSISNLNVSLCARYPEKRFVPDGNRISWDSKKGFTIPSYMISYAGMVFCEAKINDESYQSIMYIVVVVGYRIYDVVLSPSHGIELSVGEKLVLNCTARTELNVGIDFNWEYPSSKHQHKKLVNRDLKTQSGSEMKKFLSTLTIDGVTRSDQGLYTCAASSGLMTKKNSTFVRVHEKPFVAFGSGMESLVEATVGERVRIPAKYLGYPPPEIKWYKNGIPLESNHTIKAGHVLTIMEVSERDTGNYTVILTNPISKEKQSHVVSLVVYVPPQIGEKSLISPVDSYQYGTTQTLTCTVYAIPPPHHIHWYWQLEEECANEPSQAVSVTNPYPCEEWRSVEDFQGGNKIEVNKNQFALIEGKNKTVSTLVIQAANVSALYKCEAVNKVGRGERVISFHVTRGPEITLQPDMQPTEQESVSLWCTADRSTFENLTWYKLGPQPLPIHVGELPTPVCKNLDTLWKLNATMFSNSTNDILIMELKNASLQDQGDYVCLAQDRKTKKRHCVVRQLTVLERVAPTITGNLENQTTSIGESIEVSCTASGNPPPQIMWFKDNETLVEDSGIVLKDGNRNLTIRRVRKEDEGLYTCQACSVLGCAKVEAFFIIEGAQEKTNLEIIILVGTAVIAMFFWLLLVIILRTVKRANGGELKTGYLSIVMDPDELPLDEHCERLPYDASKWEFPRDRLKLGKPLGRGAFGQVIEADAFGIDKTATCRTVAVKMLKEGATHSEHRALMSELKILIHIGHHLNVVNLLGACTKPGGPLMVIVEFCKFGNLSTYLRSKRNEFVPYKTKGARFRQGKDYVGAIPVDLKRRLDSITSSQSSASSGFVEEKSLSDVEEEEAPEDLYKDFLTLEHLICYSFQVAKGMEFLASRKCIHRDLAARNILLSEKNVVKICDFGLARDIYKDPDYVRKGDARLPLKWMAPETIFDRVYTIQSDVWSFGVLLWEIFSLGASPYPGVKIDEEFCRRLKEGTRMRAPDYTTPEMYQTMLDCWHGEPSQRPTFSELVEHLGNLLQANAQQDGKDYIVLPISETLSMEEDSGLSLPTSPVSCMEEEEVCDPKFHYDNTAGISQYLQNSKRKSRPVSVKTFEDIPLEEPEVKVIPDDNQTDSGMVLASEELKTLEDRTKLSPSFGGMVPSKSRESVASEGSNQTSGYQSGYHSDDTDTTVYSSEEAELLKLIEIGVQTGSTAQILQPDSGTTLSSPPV

Compound | inhibition [1] | inhibition [2] | inhibition [3] | inhibition [4] | inhibition [5] | inhibition [6] | inhibition [7] | inhibition [8] | inhibition [9] | inhibition [10] | inhibition [11]
COc1cccc(Nc2cc(NC(=O)CCCC(=O)O)ncn2)c1 | 8% | 12% | 17.7% | 6.8% | 13.3% | 10.5% | 13.5% | 11.3% | 18.9% | 19.8% | 10.5%
O=C(O)CCCC(=O)Nc1cc(N2CCOCC2)ncn1 | 9.2% | 9.2% | 0.2% | -3% | -4.4% | 3.3% | 21.6% | 16.7% | 9.4% | 49% | 14.4%
COc1cccc(Nc2cc(Nc3cc(OC)ccc3OC)ncn2)c1 | 26.9% | 7.2% | 0.7% | -2.1% | 0.4% | 5.4% | 53.5% | 47.5% | 4.7% | 52.3% | 7.3%
CCOC(=O)c1ccc(Nc2cc(NC(=O)CCCC(=O)O)ncn2)cc1 | 4.7% | 4.4% | 4.2% | 4.7% | 5.9% | 5.5% | 56.3% | 12.7% | 15.7% | 17.3% | -1.4%
COc1ccc(Nc2cc(NC(=O)c3ccccc3)ncn2)cc1 | 21.7% | 3.3% | -4.2% | -3.4% | 26% | -3.2% | 44.8% | 16.6% | 13.4% | 2.6% | 12.4%
O=C(O)CCCC(=O)Nc1cc(Nc2cccc(Cl)c2)ncn1 | 43% | 4% | 12.7% | 0% | 13.3% | 9.2% | 78.2% | 79.3% | 16.9% | 8.7% | 8.5%
